Results published in ChEMBL document CHEMBL3414541, “Discovery of new thienopyrimidinone derivatives displaying antimalarial properties toward both erythrocytic and hepatic stages of Plasmodium” (Eur J Med Chem, 2015).
Calls of active or inactive are those of the source. The calls are words filed in the database; no cut-off is given here.

What was measured:
HepG2 = assay: (§1) Cytotoxicity against human HepG2 cells assessed as cell viability after 72 hrs by MTT assay; format: cell-based; conditions: hepg2, 72 h
Outline: (§2)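 Cells were kept in RPMI with 10% FBS. 5×10^3 cells/well were settled 24 h, then exposed to compound from DMSO (final <0.5%): CHO for 24 h, HepG2 for 72 h, in duplicate. Wells were checked for precipitate. MTT was added for 2 h at 37 °C, formazan dissolved in DMSO, and A570 read (630 nm reference). Viability is % of untreated cells; CC50 from non-linear regression, mean of three experiments.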

Plasmodium falciparum [1] = assay: Antiplasmodial activity against multi-drug resistant Plasmodium falciparum K1 infected in human erythrocytes assessed as parasite growth inhibition after 72 hrs by SYBR Green I dye-based fluorescence assay; format: functional, organism-based
Plasmodium falciparum [2] = assay: Antiplasmodial activity against multi-drug resistant Plasmodium falciparum K1 infected in human erythrocytes assessed as parasite growth inhibition after 72 hrs by SYBR Green I dye-based fluorescence assay in presence of ascorbic acid; format: functional, organism-based; conditions: K1, 72 h
Outline: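 Same SYBR Green I 72 h growth assay on the K1 strain (2% haematocrit, 1% parasitaemia, 37 °C, 6% CO2/14% O2/80% N2, DMSO <0.5%), with 800 µM ascorbic acid in the medium as radical trap. Duplicates; artesunate as positive control; IC50 derived.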

[3] = as §1; format: cell-based; conditions: HepG2 cells; outline: as §2
[4] = Selectivity index, ratio of CC50 for human HepG2 cells to IC50 for multi-drug resistant Plasmodium falciparum K1 infected in human erythrocytes
Salmonella typhimurium [5] = assay: Mutagenicity in Salmonella typhimurium TA97A at 2.5 mM after 1 hr by Ames test in absence of S9 fraction; format: toxicity, organism-based; conditions: salmonella enterica subsp. enterica serovar typhimurium, 2500 µM
Outline: (§3)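 Tester strains were grown overnight in nutrient broth. 0.1 mL culture was incubated 1 h at 37 °C with shaking with compound (2.5–25 mM DMSO solutions), with or without 4% S9 mix. Top agar was added and the mix plated on Vogel-Bonner agar. Revertants were counted after 48 h at 37 °C in the dark. A twofold rise over spontaneous revertants counts as mutagenic.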

Salmonella typhimurium [6] = assay: Mutagenicity in Salmonella typhimurium TA100 at 2.5 mM after 1 hr by Ames test in absence of S9 fraction; format: toxicity, organism-based; conditions: salmonella enterica subsp. enterica serovar typhimurium, 2500 µM; outline: as §3
Plasmodium falciparum [7] = assay: Antiplasmodial activity against multi-drug resistant Plasmodium falciparum K1 infected in human erythrocytes assessed as depolarization of mitochondrial membrane at IC50 after 20 mins by flow cytometric analysis; format: functional, organism-based
[8] = Inhibition of Plasmodium falciparum DHFR after 48 hrs
Outline: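 Recombinant S. cerevisiae whose own DHFR is replaced by the P. falciparum DHFR domain was used. 1×10^4 cells were grown in YEPD with compound from DMSO (final <0.5%) at 30 °C for 48 h, in duplicate. Growth was read as A660. IC50 (50% growth inhibition) came from non-linear regression.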

[9] = Cytotoxicity against human HepG2 cells expressing CD81 assessed as cell viability after 72 hrs by CellTiter-glo assay; format: cell-based
Plasmodium yoelii = assay: Antiplasmodial activity against liver stage of Plasmodium yoelii 17X NL sporozoites infected in human HepG2 cells expressing CD81 after 48 hrs by DAPI staining-based immunofluorescence analysis; format: functional, organism-based; conditions: HepG2, 48 h
Outline: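 HepG2/CD81 cells were grown in D-MEM with 10% FBS. 25×10^3 cells/well went on collagen-coated wells; after 24 h they received compound and 5000 P. yoelii sporozoites together, then were spun 900 × g for 10 min at 4 °C. Treatment was renewed at 3 h and 24 h. At 48 h cells were methanol-fixed, stained with anti-HSP70 immunofluorescence, and parasites counted by microscopy. IC50 is 50% fewer parasites than in 0.5% DMSO controls.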

[10] = Selectivity index, ratio of CC50 for human HepG2 cells expressing CD81 to IC50 for liver stage of Plasmodium yoelii 17X NL sporozoites infected in human HepG2 cells expressing CD81; format: functional
[11] = Genotoxicity in DNA (unknown origin) incubated for 24 hrs in dark condition by methyl green displacement assay
Outline: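 DNA-methyl green (4 mg in 20 mL 0.05 M Tris-HCl pH 7.5 with 7.5 mmol/L MgSO4) was shaken 24 h at 37 °C. It was then added to compound from DMSO (final <0.5%). A630 was read, and read again after 24 h at room temperature in the dark. DC50 is the concentration displacing 50% of methyl green.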

[12] = Cytotoxicity against CHO cells assessed as cell viability after 24 hrs by MTT assay; format: cell-based, Cricetulus griseus; conditions: chinese hamster; outline: as §2
[13] = Plasmodium falciparum, K1, 72 h, read-out: IC50

Structure (SMILES)	CC50 at 72 h [3] [µM]	IC50 (Plasmodium falciparum [1]; [13]) [µM]	also measured
CCN(CC)c1nc2cc(-c3ccc(C)cc3)sc2c(=O)[nH]1			CC50 (HepG2): ND(Insoluble); IC50 (Plasmodium falciparum [1]): ND(Insoluble)
C[C@H]1[C@H](OC(=O)CCC(=O)O)O[C@@H]2O[C@@]3(C)CC[C@H]4[C@H](C)CC[C@@H]1[C@@]24OO3 [ARTESUNATE]			IC50 (Plasmodium falciparum [2]): 0.7 µM
Cc1ccc(-c2cc3nc(NC(C)c4ccccc4)[nH]c(=O)c3s2)cc1 (stereo not given)	9.2	> 5	
CCCNc1nc2cc(-c3ccc(C)cc3)sc2c(=O)[nH]1	> 62.5	> 5	
Cc1cccc(-c2cc3nc(NC(C)(C)C)[nH]c(=O)c3s2)c1	14.1	3.6	Ratio CC50/IC50 [4]: 3
COc1ccc(-c2cc3nc(NC(C)(C)C)[nH]c(=O)c3s2)cc1	32.3	> 5	
CCCCN(CCCC)c1nc2cc(-c3ccc(C)cc3)sc2c(=O)[nH]1			CC50 (HepG2): ND(Insoluble); IC50 (Plasmodium falciparum [1]): ND(Insoluble)
CC(C)Nc1nc2ccsc2c(=O)[nH]1	23.9	> 5	
CCN(CCCl)CCCNc1c2ccc(Cl)cc2nc2ccc(OC)cc12			Activity (Salmonella typhimurium [5]): Toxic; Activity (Salmonella typhimurium [6]): Toxic
CC(C)Nc1nc2cc(-c3ccc(Br)cc3)sc2c(=O)[nH]1	13.4	1.7	Ratio CC50/IC50 [4]: 9
CC(C)(C)Nc1nc2cc(-c3ccc(Cl)cc3)sc2c(=O)[nH]1			Activity (Plasmodium falciparum [7]): inactive
CC(C)Nc1nc2cc(-c3ccc(F)cc3)sc2c(=O)[nH]1	> 25	0.5	Ratio CC50/IC50 [4]: >66
Cc1ccccc1-c1cc2nc(NC(C)(C)C)[nH]c(=O)c2s1	4	1.7	Ratio CC50/IC50 [4]: 2
CC(C)Nc1nc2cc(-c3ccc(Cl)cc3)sc2c(=O)[nH]1	> 15.6	0.6	Ratio CC50/IC50 [4]: >26
CCCCCN(CCCCC)c1nc2cc(-c3ccc(C)cc3)sc2c(=O)[nH]1			CC50 (HepG2): ND(Insoluble); IC50 (Plasmodium falciparum [1]): ND(Insoluble)
COc1ccc(-c2csc3c(=O)[nH]c(NC(C)C)nc23)cc1	27.8	> 5	
CC1(C)N=C(N)N=C(N)N1c1ccc(Cl)cc1 [CYCLOGUANIL]			IC50 [8]: 5 µM
Cc1ccc(-c2ccc3nc(NC(C)(C)C)[nH]c(=O)c3c2)cc1.Cl	0.49	> 5	Ratio CC50/IC50 [4]: <10.2
Cc1ccc(-c2ccc3c(=O)[nH]c(NC(C)(C)C)nc3c2)cc1	0.98	> 5	Ratio CC50/IC50 [4]: <5.1
[N-]=[N+]=[N-].[Na+] [SODIUM AZIDE]			Activity (Salmonella typhimurium [5]): Toxic; Activity (Salmonella typhimurium [6]): Toxic
COc1cc(NC(C)CCCN)c2ncccc2c1 (stereo not given) [PRIMAQUINE]			CC50 at 72 h [9]: 6.1 µM; IC50 (Plasmodium yoelii): 1.16 µM; Ratio CC50/IC50 [10]: 5.3
CC(C)Nc1nc2c(-c3ccc(F)cc3)csc2c(=O)[nH]1	> 15.6	> 5	
CCC(CC)Nc1nc2cc(-c3ccc(C)cc3)sc2c(=O)[nH]1	101	> 5	
COc1ccc(-c2cc3nc(NC(C)C)[nH]c(=O)c3s2)cc1	27.1	0.5	Ratio CC50/IC50 [4]: 136
O=C1C(O)=C([C@H]2CC[C@H](c3ccc(Cl)cc3)CC2)C(=O)c2ccccc21 [ATOVAQUONE]	> 15.6		CC50 at 72 h [9]: 9.5 µM; IC50 (Plasmodium yoelii): 0.009 µM
Cc1ccc(-c2cc3nc(NC(C)C)[nH]c(=O)c3s2)cc1			Activity (Plasmodium falciparum [7]): inactive

Structure (SMILES)	CC50 at 72 h [3] [µM]	IC50 (Plasmodium falciparum [1]; [13]) [µM]	also measured
CCCCN(C)c1nc2cc(-c3ccc(C)cc3)sc2c(=O)[nH]1	3	> 5	
COc1cccc2c1C(=O)c1c(O)c3c(c(O)c1C2=O)C[C@@](O)(C(C)=O)C[C@@H]3O[C@H]1C[C@H](N)[C@H](O)[C@H](C)O1 [DAUNORUBICIN]			DC50 [11]: 1 µM
CCCCCCNc1nc2cc(-c3ccc(C)cc3)sc2c(=O)[nH]1	10.6	> 5	
Cc1ccc(-c2csc3c(=O)[nH]c(NC(C)C)nc23)cc1	8.8	2.7	Ratio CC50/IC50 [4]: 3
CCc1nc(N)nc(N)c1-c1ccc(Cl)cc1 [PYRIMETHAMINE]			IC50 [8]: 2.8 µM
CCCCNc1nc2cc(-c3ccc(C)cc3)sc2c(=O)[nH]1	6	> 5	
Cc1ccc(-c2cc3nc(NC(C)(C)C)[nH]c(=O)c3s2)cc1			Activity (Plasmodium falciparum [7]): inactive
CC(C)(C)Nc1nc2cc(-c3ccccc3)sc2c(=O)[nH]1	12.5	1	Ratio CC50/IC50 [4]: 10
COc1cccc2c1C(=O)c1c(O)c3c(c(O)c1C2=O)C[C@@](O)(C(=O)CO)C[C@@H]3O[C@H]1C[C@H](N)[C@H](O)[C@H](C)O1 [DOXORUBICIN]			CC50 at 24 h [12]: 0.6 µM
CC(C)Nc1nc2c(-c3ccc(Cl)cc3)csc2c(=O)[nH]1	7.1	> 5	
Cc1ccc(-c2cc3nc(NCC(C)C)[nH]c(=O)c3s2)cc1	21.6	> 5	
CCCCCCC(C)Nc1nc2cc(-c3ccc(C)cc3)sc2c(=O)[nH]1 (stereo not given)	19.4	> 5	
C[C@@H]1CC[C@H]2[C@@H](C)C(=O)O[C@@H]3O[C@@]4(C)CC[C@@H]1[C@]32OO4 [ARTEMISININ]			CC50 at 72 h [9]: > 10 µM; IC50 (Plasmodium yoelii): > 10 µM
Cc1ccc(-c2cc3nc(N)[nH]c(=O)c3s2)cc1			CC50 (HepG2): ND(Insoluble); IC50 (Plasmodium falciparum [1]): ND(Insoluble)
CC(C)Nc1nc2c(-c3ccc(Br)cc3)csc2c(=O)[nH]1	6.5	> 5	
Cc1ccc(-c2cc3nc(NCc4ccccc4Cl)[nH]c(=O)c3s2)cc1	32.6	> 5	
CC(C)(C)Nc1nc2ccsc2c(=O)[nH]1	8.4	> 5	
CC(C)(C)Nc1nc2c(-c3ccc(F)cc3)csc2c(=O)[nH]1	2.3	> 5	
Cc1ccc(-c2csc3c(=O)[nH]c(NC(C)(C)C)nc23)cc1	1.4	> 5	
CC(C)(C)Nc1nc2cc(-c3ccc(Br)cc3)sc2c(=O)[nH]1	1.4	> 5	
CCCN(CCC)c1nc2cc(-c3ccc(C)cc3)sc2c(=O)[nH]1			CC50 (HepG2): ND(Insoluble); IC50 (Plasmodium falciparum [1]): ND(Insoluble)
CCCCCNc1nc2cc(-c3ccc(C)cc3)sc2c(=O)[nH]1	4.2	> 5	
C[C@H]1c2cccc(O)c2C(=O)C2=C(O)[C@]3(O)C(=O)C(C(N)=O)=C(O)[C@@H](N(C)C)[C@@H]3[C@@H](O)[C@@H]21.O [DOXYCYCLINE]			Ratio CC50/IC50 [4]: 4
CCCCCCCNc1nc2cc(-c3ccc(C)cc3)sc2c(=O)[nH]1	6.8	> 5	
CC(C)(C)Nc1nc2cc(-c3ccc(F)cc3)sc2c(=O)[nH]1	5.1	> 5	
